Screening data: PubChem, several laboratories
EBNA-1 inh = blocks EBNA-1 binding to DNA. EBNA-1 DNA binding, fluorescence polarization. inhibition, % at 14.8 µM. actives 0.34% (n = 300,000); in the data active = inhibition above about 28%
Apaf-1 inh = inhibitors of human Apaf-1 apoptosome. O14727. reconstituted apoptosome caspase-3 activity, DEVD-Rh110 fluorescence. inhibition, % at 20 µM. actives 0.71% (n = 330,000). AID 489030; active = inhibition of at least 40% at 20 µM;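 also: plate controls were DMSO wells for no effect and DEVD-CHO caspase inhibitor wells for full effect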
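Assay system – apoptosome proteins · Medium – Hepes buffer, pH 7.5 · Also added – cytochrome c with DEVD-Rh110 · Timing – 30 min compound preincubation, 50 min activation, room temperature · Detection – Rh110 fluorescence, excitation 480 nm, emission 540 nm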
UBC13 inh = human UBC13 polyubiquitination inhibition; P61088; UBC13 polyubiquitin chain formation, TR-FRET; inhibition, % at 20 µM; actives 0.47% (n = 330,000); in the data active = inhibition above about 45%, passing the limit was not always enough
Target sequence (P61088 whole entry, looked up): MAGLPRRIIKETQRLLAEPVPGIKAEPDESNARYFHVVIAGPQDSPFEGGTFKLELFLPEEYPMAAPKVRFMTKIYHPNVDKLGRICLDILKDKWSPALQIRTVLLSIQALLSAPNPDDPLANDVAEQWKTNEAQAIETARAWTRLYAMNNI
ZTA counter = ZTA (EBV) inhibition in EBNA-1 counter-screen. actives 0.15% (n = 320,000). AID 2234. ZTA-DNA binding, fluorescence polarization. inhibition, % at 11 µM. P03206; in the data active = inhibition above about 33%
Target sequence (P03206 whole entry, looked up): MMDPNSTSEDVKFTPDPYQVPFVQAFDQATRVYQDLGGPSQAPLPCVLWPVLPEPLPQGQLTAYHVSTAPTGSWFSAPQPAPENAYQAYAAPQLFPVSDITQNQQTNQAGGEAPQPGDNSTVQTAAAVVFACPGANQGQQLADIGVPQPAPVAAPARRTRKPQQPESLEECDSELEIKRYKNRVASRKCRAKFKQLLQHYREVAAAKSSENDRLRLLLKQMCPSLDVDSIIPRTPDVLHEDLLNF
PfGluPho inh = PfG6PD (Plasmodium falciparum) enzyme inhibition | PfGluPho enzyme, NADPH resazurin-diaphorase fluorescence | AID 504690 | inhibition, % at 20 µM | actives 0.78% (n = 350,000);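 active = inhibition reaching at least a set limit at 20 µM in the primary screen, cut at about 59% in these data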;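 also: 0% = DMSO wells with substrate and 100% = DMSO wells lacking glucose-6-phosphate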
PfM18AAP inh = PfM18AAP enzyme inhibition | actives 1.2% (n = 290,000) | recombinant PfM18AAP, H-Glu-NHMec fluorogenic cleavage | inhibition, % at 7.35 µM;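 active = inhibition above the campaign mean inhibition over all tested compounds plus 3 SD, cut at about 28% in these data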;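 also: 0% = plate median of test compound wells and 100% = 2 mM ZnCl2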
Casp3 counter = counter-screen for UBC13 inhibitors: human caspase-3 inhibition; shares compounds with UBC13 inh; Recombinant caspase-3, Caspase-Glo 3/7 luminescence, 60 min; inhibition, % at 20 µM; actives 4% (n = 1,400); AID 488856;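 active = mean inhibition across replicates above about 26%, limit read from the data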;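 also: plate controls were DMSO with caspase-3 for no effect and DMSO wells lacking enzyme for full effect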
Target sequence (P42574 whole entry, looked up): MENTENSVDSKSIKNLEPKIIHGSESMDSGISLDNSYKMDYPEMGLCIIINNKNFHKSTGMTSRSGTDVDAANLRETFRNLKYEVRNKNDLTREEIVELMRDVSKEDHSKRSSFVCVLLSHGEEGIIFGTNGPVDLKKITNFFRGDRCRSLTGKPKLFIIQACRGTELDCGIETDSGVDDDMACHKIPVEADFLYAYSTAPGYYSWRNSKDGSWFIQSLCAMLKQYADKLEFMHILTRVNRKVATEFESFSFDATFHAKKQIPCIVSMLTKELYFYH
UBC13 confirm = human UBC13 polyubiquitin inhibition, confirmed; shares compounds with UBC13 inh; UBC13 polyubiquitination, TR-FRET, biochemical; inhibition, % at 10 µM; actives 68% (n = 1,400); in the data active = inhibition above about 45%
* hit, by the source's call; u = inconclusive; x = no result shown. This is a sample that favours compounds with a hit; in the whole collection about 2.9% have one here.

SMILES | EBNA-1 inh | Apaf-1 inh | UBC13 inh | ZTA counter | PfGluPho inh | PfM18AAP inh | Casp3 counter | UBC13 confirm
Cc1ncc(CO)c(/C=N/NC(=S)Nc2ccc(F)cc2)c1O | 7.2 | -3.6 | 43.0 | 14.5 | -7.7 | 23.6 | x | x
CCN(CC)CCOC(=O)c1ccc(NC(=O)c2cn(-c3ccccc3)nc2-c2cccs2)cc1 | x | 32.0 | 96.4* | x | -2.1 | -1.4 | -4.2 | 111.4*
COc1ccccc1-c1oc2ccccc2c1C#CC(C)(C)O | x | 16.1 | 20.1 | 0.1 | 20.0 | x | x | x
O=C(NC(=S)Nc1ccc(N2CCN(C(=O)c3ccccc3)CC2)cc1)c1cccs1 | 2.0 | 10.6 | 48.5* | 4.6 | 15.7 | -11.7 | -0.1 | 55.7*
Cc1cc(OCc2cc(C(=O)N3CCC(Oc4cccnc4)CC3)no2)cc(C)c1Cl | -5.5 | 27.8 | 13.7 | -6.6 | 5.2 | 4.7 | x | x
CCCC(C(=O)NC(C)(C)C)N(CC1CCCO1)C(=O)c1snc(C(N)=O)c1N (stereo unspecified) | -3.1 | -0.1 | 50.9* | -6.2 | -8.1 | -0.3 | 1.2 | 52.2*
NNC(=O)c1csc(-c2cccc(C(F)(F)F)c2)n1 | 5.6 | 2.6 | 5.4 | 8.7 | 4.0 | 1.5 | x | x
O=C(O)c1ccc(O)cc1O | x | -20.9 | -4.9 | -2.3 | 8.4 | x | x | x
O=C(Cc1ccc(Cl)cc1)Nc1ccccn1 | -2.4 | 5.8 | 1.2 | 4.1 | 7.8 | 1.2 | x | x
O=C1c2cccc3cccc(c23)N1Cc1ccc(F)cc1 | 1.4 | -4.2 | 83.0* | -17.5 | -3.4 | 1.2 | 3.4 | 95.9*
O=C1CCC(O)CCN1CCSc1ccccc1 (stereo unspecified) | -5.1 | 2.7 | -1.7 | 1.2 | -0.4 | -0.3 | x | x
CCCCOC(C)n1cc(F)c(=O)[nH]c1=O (stereo unspecified) | -0.6 | x | x | 8.9 | -4.8 | 1.5 | x | x
O=C(NC1CCN(c2ncccn2)CC1)c1ccccc1F | -1.5 | -2.0 | -4.0 | -8.7 | -3.8 | -4.5 | x | x
CC(C)n1ncc2c(C(=O)Nc3ccc(S(N)(=O)=O)cc3)cc(C3CC3)nc21 | x | 74.6* | 74.9* | -1.0 | 2.1 | x | -0.4 | 49.2*
COc1ccc(S(=O)(=O)N2CCOCC2)cc1NC(=O)/C=C/c1ccccc1 | x | 3.2 | 1.3 | x | -3.6 | x | x | x
COc1ccc(-c2cc3c(=O)n(CC(=O)NCCCN4CCC(Cc5ccccc5)CC4)ncn3n2)cc1 | -0.9 | 15.3 | 52.1* | 1.4 | -11.9 | 9.3 | 1.5 | 75.8*
O=C(Cc1ccccc1)NN=C1CCCC1 | x | x | x | x | 11.7 | x | x | x
Cc1ccc(CC(=O)Nc2cccc(C(=O)Nc3c(C)n(C)n(-c4ccccc4)c3=O)c2)cc1C | x | x | x | x | -10.8 | x | x | x
COc1ccccc1-c1sc2cc3c(cc2c1C#Cc1cncn1C)OCO3 | x | 31.1 | 45.1* | x | 7.5 | x | 0.3 | 38.4
CN(Cc1cccc(F)c1)C(=O)c1cccc(S(=O)(=O)N2CCN(Cc3ccccc3)CC2)c1 | 0.3 | 13.0 | 13.0 | -4.5 | -16.6 | 4.3 | x | x
COc1ccc(C[C@H]2CN3C(=NC[C@@H]3C(C)C)N2CCNC(=O)CCC2CCCCC2)cc1 | -0.7 | 26.4 | 52.9* | -21.4 | 0.6 | 4.3 | -0.9 | 19.7
CCCCN(CC)CCNC(=O)c1cc2c(=O)n(C)c3ccccc3c2n1C | 1.9 | 7.4 | 56.8* | 7.2 | 7.2 | 5.2 | -0.9 | 52.8*
NC(=O)c1nsc(C(=O)N(c2ccc(Cl)cc2)C(C(=O)NCC2CCCO2)c2cccs2)c1N (stereo unspecified) | 2.8 | 23.8 | 45.5* | 0.7 | -2.4 | -5.8 | 2.6 | 49.5*
Cc1cccc(N(C(=O)c2snc(C(N)=O)c2N)C(C(=O)NC2CCCC2)c2ccco2)c1 (stereo unspecified) | x | 11.8 | 79.1* | x | 2.7 | 8.3 | 2.9 | 75.5*
COc1cc(C=C(C(C)=O)C(C)=O)ccc1O | -1.1 | 1.5 | -19.5 | 1.5 | 23.4 | 20.0 | x | x
SMILES | EBNA-1 inh | Apaf-1 inh | UBC13 inh | ZTA counter | PfGluPho inh | PfM18AAP inh | Casp3 counter | UBC13 confirm
COc1ccc(CCC(=O)Nc2c(C)n(C)n(-c3ccccc3)c2=O)cc1 | 6.8 | -5.3 | 13.6 | 15.5 | -10.0 | 3.4 | x | x
CCn1c(=O)cc(SCC(=O)NCCCN2CCN(c3ccccc3F)CC2)c2ccccc21 | 0.1 | -6.4 | 58.2* | 12.7 | -7.2 | -13.1 | -2.7 | u
C[C@H](CO)N1C[C@H](C)[C@@H](CN(C)Cc2ccc(C(=O)O)cc2)Oc2c(NC(=O)C3CC3)cccc2C1=O | x | -4.4 | 7.6 | x | 14.7 | x | x | x
CCOc1ccc(-c2c(C(=O)N/N=C/c3sccc3C)nnn2-c2nonc2N)cc1 | 8.6 | 7.0 | -6.4 | -4.2 | 9.5 | 3.3 | x | x
N#C[C@H]1C(O)C(O)c2ccccc2N1C(=O)c1ccccc1 (stereo partly specified) | 1.5 | -1.4 | 58.1* | -14.7 | 13.2 | x | 3.4 | 8.8
Cc1ccc(-c2csc(NC(=O)CSc3nc4ccccc4c(=O)n3CCCN(C)C)n2)cc1 | 5.3 | 37.9 | 89.2* | 8.1 | 15.9 | 0.4 | 1.6 | 93.9*
O=[N+]([O-])c1cc(Cl)cc(/C=N\Nc2ccccn2)c1O | 3.4 | 8.8 | -121.1 | 11.9 | -64.0 | -1.5 | x | x
O=C1c2cccc3cccc(c23)C(=O)N1CCN1CCN(CC(O)COc2ccccc2)CC1 (stereo unspecified) | 3.2 | 5.9 | 53.8* | -4.5 | -6.7 | -3.2 | -0.1 | 15.6
Cc1cc(C)cc(OCC(=O)NNC(=S)NC(=O)C2CC2)c1 | 4.0 | 2.0 | 83.4* | 0.7 | -10.8 | 19.0 | 3.6 | 104.0*
O=C(CCC1CCCCC1)NCCN1C2=NC[C@H](Cc3ccc(O)cc3)N2C[C@H]1Cc1ccc(O)cc1 | -0.2 | 20.0 | 8.5 | -10.1 | 0.1 | -16.2 | x | x
Cn1cnnc1SCC(=O)NCCc1ccccc1 | -16.4 | -0.9 | -5.4 | -9.1 | 4.5 | -1.5 | x | x
